In ChEMBL document CHEMBL1255350, “Plasma and cerebrospinal fluid pharmacokinetics of moxifloxacin in a patient with tuberculous meningitis” (Antimicrob Agents Chemother, 2008):
Converted amounts (≈) assume the structure as drawn.

Key:
[1] = fAUC (0 to 24 hrs) in plasma of patient with intracerebral and leptomeningeal tuberculosis at 800 […], po QD measured on day 3; format: ADME, organism-based; parameters: route oral; conditions: human, in vivo
[2] = fAUC (0 to 24 hrs) in CSF of patient with intracerebral and leptomeningeal tuberculosis at 800 […], po QD measured on day 3; format: ADME, organism-based, Cerebrospinal fluid; parameters: dose 800 mg/kg, route oral; conditions: human, in vivo
[3] = Tmax in plasma of patient with intracerebral and leptomeningeal tuberculosis at 800 […], po QD measured on day 3; format: ADME, organism-based; parameters: route oral; conditions: human
[4] = AUC (0 to 24 hrs) in CSF of patient with intracerebral and leptomeningeal tuberculosis at 800 […], po QD measured on day 3; format: ADME, organism-based, Cerebrospinal fluid; parameters: time < 24 hr, route oral; conditions: human
Procedure, shortened: (§1)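 Single patient on steady-state oral moxifloxacin, 400 or 800 mg once daily, sampled on day 3 of each dose. CSF was taken from an external lumbar drain and blood from a peripheral IV catheter into heparin tubes, predose and at 2, 4, 8, 12 and 24 h. Plasma was separated at 1,500 × g for 10 min at room temperature and stored at −20°C.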

[5] = AUC (0 to 24 hrs) in plasma of patient with intracerebral and leptomeningeal tuberculosis at 400 […], po QD measured on day 3; format: ADME, organism-based; parameters: time < 24 hr, route oral; conditions: human
Procedure, shortened: (§2)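 Single patient with intracerebral and leptomeningeal TB without active meningitis. Oral dosing once daily at 400 mg, then 800 mg, each sampled at steady state on day 3. Blood and CSF were drawn through a peripheral intravenous catheter and an external lumbar drain into heparin tubes. Sampling was predose and at 2, 4, 8, 12 and 24 h. Plasma was spun 1,500 × g for 10 min at room temperature and stored at −20°C.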

Homo sapiens [6] = assay: Hepatotoxicity in patient with intracerebral and leptomeningeal tuberculosis at 800 […], po QD measured on day 3; format: toxicity, organism-based; parameters: route oral; conditions: in vivo
Procedure, shortened: (§3)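 Safety was monitored during oral once-daily treatment at 400 and then 800 mg. QTc was tracked by ECG, and blood samples were taken for renal and liver function tests.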

[7] = Cmax in plasma of patient with intracerebral and leptomeningeal tuberculosis at 800 […], po QD measured on day 3; format: ADME, organism-based; parameters: route oral; conditions: human; procedure, shortened: as §2
[8] = system: Mycobacterium tuberculosis; assay: Antimicrobial activity against Mycobacterium tuberculosis; format: functional
Procedure, shortened: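 MIC for the patient's isolate was determined by the Middlebrook 7H10 agar dilution method. It was used to calculate AUC0-24/MIC ratios.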

[9] = Cmax in plasma of patient with intracerebral and leptomeningeal tuberculosis at 400 […], po QD measured on day 3; format: ADME, organism-based; parameters: route oral; conditions: human
Homo sapiens [10] = assay: Renal toxicity in patient with intracerebral and leptomeningeal tuberculosis at 800 […], po QD measured on day 3; format: organism-based; parameters: route oral; conditions: in vivo
[11] = Tmax in plasma of patient with intracerebral and leptomeningeal tuberculosis at 400 […], po QD measured on day 3; format: ADME, organism-based; parameters: route oral; conditions: human
[12] = Cmax in CSF of patient with intracerebral and leptomeningeal tuberculosis at 800 […], po QD measured on day 3; format: ADME, organism-based, Cerebrospinal fluid; parameters: route oral; conditions: human; procedure, shortened: as §1
Homo sapiens [13] = assay: Cardiotoxicity in patient with intracerebral and leptomeningeal tuberculosis assessed as QT prolongation at 400 […], po […]; format: toxicity, organism-based; parameters: route oral; conditions: in vivo
[14] = fAUC (0 to 24 hrs) in CSF of patient with intracerebral and leptomeningeal tuberculosis at 400 […], po QD measured on day 3; format: ADME, organism-based, Cerebrospinal fluid; parameters: route oral; conditions: human, in vivo
Procedure, shortened: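 Same patient and sampling: oral 400 or 800 mg once daily at steady state, day 3 of each dose, predose to 24 h, with CSF from a lumbar drain and heparinized blood from an IV catheter. Free AUC0-24 was calculated assuming 40% protein binding.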

[15] = fAUC (0 to 24 hrs) in plasma of patient with intracerebral and leptomeningeal tuberculosis at 400 […], po QD measured on day 3; format: ADME, organism-based; parameters: route oral; conditions: human, in vivo
[16] = Tmax in CSF of patient with intracerebral and leptomeningeal tuberculosis at 800 […], po QD measured on day 3; format: ADME, organism-based, Cerebrospinal fluid; parameters: route oral; conditions: human
[17] = AUC (0 to 24 hrs) in CSF of patient with intracerebral and leptomeningeal tuberculosis at 400 […], po QD measured on day 3; format: ADME, organism-based, Cerebrospinal fluid; parameters: time < 24 hr, dose 400 mg/kg, route oral; conditions: human
[18] = Cmax in CSF of patient with intracerebral and leptomeningeal tuberculosis at 400 […], po QD measured on day 3; format: ADME, organism-based, Cerebrospinal fluid; parameters: route oral; conditions: human
[19] = Tmax in CSF of patient with intracerebral and leptomeningeal tuberculosis at 400 […], po QD measured on day 3; format: ADME, organism-based, Cerebrospinal fluid; parameters: route oral; conditions: human
Homo sapiens [20] = assay: Cardiotoxicity in patient with intracerebral and leptomeningeal tuberculosis assessed as QT prolongation at 800 […], po […]; format: toxicity, organism-based; parameters: route oral; conditions: in vivo
Homo sapiens [21] = assay: Hepatotoxicity in patient with intracerebral and leptomeningeal tuberculosis at 400 […], po QD measured on day 3; format: toxicity, organism-based; parameters: route oral; conditions: in vivo
[22] = AUC (0 to 24 hrs) in plasma of patient with intracerebral and leptomeningeal tuberculosis at 800 […], po QD measured on day 3; format: ADME, organism-based; parameters: time < 24 hr, route oral; conditions: human
Homo sapiens [23] = assay: Renal toxicity in patient with intracerebral and leptomeningeal tuberculosis at 400 […], po QD measured on day 3; format: organism-based; parameters: route oral; conditions: in vivo; procedure, shortened: as §3

## COc1c(N2C[C@@H]3CCCN[C@@H]3C2)c(F)cc2c(=O)c(C(=O)O)cn(C3CC3)c12 [MOXIFLOXACIN]
[1]
  fAUC: 11.6 mg·h/L
[2]
  fAUC: 14.3 mg·h/L
[3]
  Tmax: 2 h
[4]
  AUC at 24 h: 14300 ng·h/mL
[5]
  AUC at 24 h: 8900 ng·h/mL
Homo sapiens [6]
  Activity: Non-toxic
[7]
  Cmax: 2450 ng/mL
[8]
  MIC: 0.15 µg/mL (≈ 0.374 µM)
[9]
  Cmax: 1060 ng/mL
Homo sapiens [10]
  Activity: Non-toxic
[11]
  Tmax: 2 h
[12]
  Cmax: 1420 ng/mL
Homo sapiens [13]
  Activity: Non-toxic
[14]
  fAUC: 8.4 mg·h/L
[15]
  fAUC: 5.3 mg·h/L
[16]
  Tmax: 4 h
[17]
  AUC at 24 h: 8400 ng·h/mL
[18]
  Cmax: 616 ng/mL
[19]
  Tmax: 4 h
Homo sapiens [20]
  Activity: Non-toxic
Homo sapiens [21]
  Activity: Non-toxic
[22]
  AUC at 24 h: 19400 ng·h/mL
Homo sapiens [23]
  Activity: Non-toxic
